Laboratory results reported in the RNAGym collection of RNA variant scans (doi:10.1126/science.aae0568).
This sample holds only a part of the variants without activity.

B1: tRNA (parent)
chain: GUUCCGUUGGCGUAAUGGUAACGCGUCUCCCUCCUAAGGAGAAGACUGCGGGUUCGAGUCCCGUACGGAACG

Variants of: B1
Test: yeast fitness relative to wild type (ratio to wild type); higher = fitter; tRNA-Arg(CCU), competitive growth, 37 C, YPD
How it was run: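 Gene amplicons from the start population and from each of six end populations were read by 100-nucleotide paired-end sequencing. Those end populations came from pooled Saccharomyces cerevisiae strains carrying tRNA-Arg(CCU) gene variants at the native locus, competed in YPD at 37°C for 24 hours. Fitness relative to wild type was worked out from changes in genotype frequencies. Genotypes needed ≥ 100 starting reads, and estimates < 0.5 were set to 0.5.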

| Variant | yeast fitness |
| --- | --- |
| GUGCCGUUGGCGUAAUGGUAACGCAUCUCCCUCCUAAGGAGAAGACUGCGGGUUCGAGUCUCGUACGGAACG [U3G G25A C61U] | 0.733 |
| GUGCCGUUGGCGUAAUGGUAACGCAUCUCCCUCCUAAGGAGAAGUCUGCGGGUUCGAGUCCAGUACGGAACG [U3G G25A A45U C62A] | ≤ 0.5 |
| GUGCCGUUGGCGUAAUGGUAACGCGUCUCCCUCCUAAGGAGAAGACUUCGGGUUCGAGUCCCGUACGGAACG [U3G G48U] | 0.937 |
| GUGCCGUUGGCGUAAUGGUAACGCGUCUCCCUCCUAAGGAGAAGACUACGGGUUCGAGUCCCGUACGGAACG [U3G G48A] | 0.856 |
| GUGCCGUUGGCGUAAUGGUAACGCGUCUCCCUCCUAAGGAGAAGACUGCGGGUUCGAGUCCCGGACGGAACG [U3G U64G] | 0.716 |
| GUGCCGUUGGCGUAAUGGUAACGCGUCUCCCUCCUAAGGAGAAGACUGCGGGCUCGAGUCCCGUAUGGUACG [U3G U53C C66U A69U] | 0.548 |
| GUGCCGUAGGCGUAAUGCUAACGCGUCUCCCUCCUAAGGAGAAGACUGCCGGUUCGAGUCCCGUACGGAACG [U3G U8A G18C G50C] | ≤ 0.5 |
| GUGCCGUCGGCGUAAUGGUAACGCGUCUCCCUCCUAAGGAGAAGACUGCGGGUUCGAGUCCAGUACGGAACG [U3G U8C C62A] | ≤ 0.5 |
| GUGCCGUUGGCGUAAUGGUAACGCGUCUCCCUCCUAAGGAGAAGACUGCGGGAUCGAGUCCCGUACGGAACG [U3G U53A] | 0.662 |
| GUGCCGUUGGCGUAAUGGUAACGCGUCUCCCUCCUAAGGAGAAGACUCCGGGUUCGAGUCCCGUACAGAACG [U3G G48C G67A] | 0.683 |
| GUGCCGUCGGCGUAAUGGUAACGCGUCUCCCUCCUAAGGAGAAGACUGCGGGUUCGAAUCCCGUACGGAACG [U3G U8C G58A] | 0.763 |
| GUGCCGUUGGCGAAAUGGUAACGCGUCUCCCUCCUAAGGAGAAGACUGCGGGUUCGAGUCCCGUACGGAACG [U3G U13A] | 1.1 |
| GUGCCGUUGGCGCUAUGGUAACGCGUCUACCUCCUAAGGAGAAGACUGCGGGUUCGAGUCCCGUACGGAACG [U3G U13C A14U C29A] | 0.672 |
| GUGCCGUAGGCGUAAUGGUAACGCGGCUCCCUCCUAACGCGAAGACUGCGGGCUCGAGUCCCGUACGGAACG [U3G U8A U26G G38C A40C U53C] | 0.566 |
| GUGCCGUUGGCGCAAUGGUAAAGCGUCUCCCUCCUAAGGAGAAGACUGCGGGUUCGAGUCCCGUACGGAACG [U3G U13C C22A] | 0.656 |
| GUGCCGUUGGCGUAAUGGUAACGCGACGCCCUCCUAAGGAGAAGCCUGCGGGUCCGAGUCCCGUACAGUACG [U3G U26A U28G A45C U54C G67A A69U] | ≤ 0.5 |
| GUGCCGUAGGCGUAAUGGUAACGCGUCUCCAUCCUAAGGAGAAGACUGCGGGUUUGAGUCCCGUACGGAACG [U3G U8A C31A C55U] | ≤ 0.5 |
| GUGCCGUUGGCGUAAUGGUAACGCGUCUCCCUCCUAAGGAGAAGACUGCGGGCUCGGGUCCCGUAUGGUACG [U3G U53C A57G C66U A69U] | ≤ 0.5 |
| GUGCCGUUGGCGUAAUGGUAACGCGUCUCCCUCCGAUGGAGAAGACCGCGGGUUCCAGUCCCGUACGGCACG [U3G U35G A37U U47C G56C A69C] | ≤ 0.5 |

| Variant | yeast fitness |
| --- | --- |
| GUGCCGUUGGCGUAAUGGUAACGCAUGUCCCUCCUAAGGAGAAGACUGCCGGUUCGAGUCCCGUACGGAACG [U3G G25A C27G G50C] | 0.537 |
| GUGCCGUUGGCGCUAUGGUAACGCGUCUACCUCCUAAGGAGAAGACUGCGGGUUUGAGUCCCGUACGGAACG [U3G U13C A14U C29A C55U] | 0.611 |
| GUGCCGUCGGCGUAUUGGUAACGCGUCUCCCUCCUAAGGAGAAGACUGAGGGUUCGAGUCCCGUACGGAACG [U3G U8C A15U C49A] | 0.597 |
| GUGCCGUUGGCGUAAUGGUAACGCGACUCCCUCCUAAGGAGAAGACUGCGGGUUCGAGUCCCGUGCGGAACG [U3G U26A A65G] | ≤ 0.5 |
| GUGCCGCUGGCGUAAUGGUAACGCGUCUCCCUCCUAAGGUGAAGACUGCGGGUUCGAGUCCCGUACGGAACG [U3G U7C A40U] | 0.502 |
| GUGCCGUUGGCGUAAUCGUAACGCGUCUUCCUCCUAGGGAGAAGACUGCGGGUUCGAGUCUCGUACGGACCG [U3G G17C C29U A37G C61U A70C] | 0.512 |
| GUGCCGUUGGCGUAAUGGUAACGCGUCUCCCUCCUAAGGAGAAGACUGCGGGUUCAAGUCCCGUACGGAACG [U3G G56A] | 0.898 |
| GUGCCGUAGGCGUAAUGGUAACGAGUCUCCCUCCUAAGGAGAAGACUGCGGGUUCGAGUCCCGUACGGAGCG [U3G U8A C24A A70G] | ≤ 0.5 |
| GUGCCGUUGGCGUAAUGGUAACGCGUCACCCUCCUAAGGAGAAGACUGCGGGUUCGAGUCCCGUACGGAACG [U3G U28A] | 0.605 |
| GUGCCGUUGGCGUAAUGGUAACGCGUCCCCCUCCUAAGGAGAAGACUGCGGGUUCGAGUCCCGUACGGAACG [U3G U28C] | 0.888 |
| GUGCCGUUGGCGCAAUGGUAACGCGUCUCCCUACUAAGGAGUAGACUGCGGGUUAGAGUCCCGUACGGAACG [U3G U13C C33A A42U C55A] | 0.585 |
| GUGCCGAUAGCGUAAUGGUAACGCGUCCCCCUCCUAAGGUGAAGACUGCGGGUUCGAGUCCCGUACGGAACG [U3G U7A G9A U28C A40U] | ≤ 0.5 |
| GUGCCGGUGGCGUAAUGGUAAUGCGUCUCCCUCCUAAGGAGAAGACUGCGGGUUCGAGUGCCGUACGGAACG [U3G U7G C22U C60G] | ≤ 0.5 |
| GUGCCGUUGGCGUAAUGAUAACGCGUCUCCCUCCUAAGGAAAAGUCUGCGGGUUCGAGUCCCGUACGGAACG [U3G G18A G41A A45U] | ≤ 0.5 |
| GUGCCGUUGGCGUAAUGGUAACGCGUCUCCCUCCUAAGGAGAAGACUGCGGCUUCGAGUCCAGUCCGGAUCG [U3G G52C C62A A65C A70U] | ≤ 0.5 |
| GUGCCGUUGGCGUAAUGGUAACGCAUCUCCCUCCUAAGGAGAAGACUGCGGGUUCGAGUCCCGUACGGAACG [U3G G25A] | 0.768 |
| GUGCCGUUGGCGUAAUGGUAACACGUCUCCCUCCUUAGGAGAGGACUGCGGGUUCGAGUCACGUACGGAGCG [U3G G23A A36U A43G C61A A70G] | ≤ 0.5 |
| GUGCCGUUGGCCUAAUGGUAACGCGUCUCCCUCCUAAGGAGAAGACUGCGGGUUCGAGUCCCGUACGGACCG [U3G G12C A70C] | 0.545 |
